Data as given in ChEMBL document CHEMBL1128367, “Synthesis of 4"-deoxy motilides: identification of a potent and orally active prokinetic drug candidate” (J Med Chem, 1995).

Legend:
[1] = species: Oryctolagus cuniculus; test: The compound was tested in vitro for prokinetic activity as smooth muscle contractility in isolated rabbit duodenum; assay type: functional, Muscle tissue
[2] = Activity relative to erythromycin A
[3] = Oral bioavailability in dog; assay type: ADME, organism-based, Canis lupus familiaris; conditions: in vivo
Procedure, shortened: (§1)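 Groups of fasted male/female beagle dogs received the lactobionate salt as a 2 mg/mL solution, at 0.5 mg/kg iv or 1 mg/kg po. Blood was sampled at set times over 12 h. Parent drug was extracted from alkalized plasma with EtOAc:hexane (1:1) and measured by reverse-phase HPLC (pH 6.9 phosphate mobile phase) with oxidative electrochemical detection. The assay was linear over 0-500 ng/mL, with LOQ ~7 ng/mL.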

[4] = Half life period after oral administration in the dog; assay type: ADME, organism-based, Canis lupus familiaris; conditions: in vivo; procedure, shortened: as §1

SMILES	Relative activity [2]	bioavailability [3] [%]	half-life [4] [h]	pED50 [1]
CC[C@H]1OC(=O)[C@H](C)[C@@H](O[C@H]2C[C@@](C)(OC)[C@@H](O)[C@H](C)O2)[C@H](C)[C@@H](O[C@@H]2O[C@H](C)C[C@H](N(C)C)[C@H]2O)[C@@]2(C)CC(C)=C(O2)[C@H](C)[C@@H](O)[C@]1(C)O	2.55			8.4
CC[C@H]1OC(=O)[C@H](C)[C@@H](O[C@H]2C[C@@](C)(OC)[C@@H](O)[C@H](C)O2)[C@H](C)[C@@H](O[C@@H]2O[C@H](C)C[C@H](N(C)C)[C@H]2O)[C@@]2(C)CC(C)=C(O2)[C@H](C)[C@@H](O)[C@H]1C	2.83			8.68
CC[C@H]1OC(=O)[C@H](C)[C@@H](O[C@H]2C[C@@](C)(OC)[C@@H](O)[C@H](C)O2)[C@H](C)[C@@H](O[C@@H]2O[C@H](C)C[C@H](N(C)C)[C@H]2O)[C@](C)(O)C[C@@H](C)C(=O)[C@H](C)[C@@H](O)[C@]1(C)O [ERYTHROMYCIN]				5.85
CC[C@H]1OC(=O)[C@H](C)[C@@H](O[C@H]2C[C@@](C)(OC)C[C@H](C)O2)[C@H](C)[C@@H](O[C@@H]2O[C@H](C)C[C@H](NC)[C@H]2O)[C@@]2(C)CC(C)=C(O2)[C@H](C)[C@@H](O)[C@H]1C	> 6.15	23.8	2	>12
CC[C@H]1OC(=O)[C@H](C)[C@@H](O[C@H]2C[C@@](C)(OC)C[C@H](C)O2)[C@H](C)[C@@H](O[C@@H]2O[C@H](C)C[C@H](N(C)C)[C@H]2O)[C@@]2(C)CC(C)=C(O2)[C@H](C)[C@@H](O)[C@H]1C	5.41			11.26
CC[C@H]1OC(=O)[C@H](C)[C@@H](O[C@H]2C[C@@](C)(OC)[C@@H](O)[C@H](C)O2)[C@H](C)[C@@H](O[C@@H]2O[C@H](C)C[C@H](NC)[C@H]2O)[C@@]2(C)CC(C)=C(O2)[C@H](C)[C@@H](O)[C@]1(C)O	1.3			7.1

Now from value to compound, other results behind:

Relative activity [2]	bioavailability [3] [%]	half-life [4] [h]	SMILES	pED50 [1]
2.56			CC[C@H]1OC(=O)[C@H](C)[C@@H](O[C@H]2C[C@@](C)(OC)C[C@H](C)O2)[C@H](C)[C@@H](O[C@@H]2O[C@H](C)C[C@H](N(C)C)[C@H]2O)[C@@]2(C)CC(C)=C(O2)[C@H](C)[C@@H](O)[C@]1(C)O	8.41
2.6	1.4	2.4	CC[C@H]1OC(=O)[C@H](C)[C@@H](O[C@H]2C[C@@](C)(OC)[C@@H](O)[C@H](C)O2)[C@H](C)[C@@H](O[C@@H]2O[C@H](C)C[C@H](N(C)CC)[C@H]2O)[C@@]2(C)CC(C)=C(O2)[C@H](C)[C@@H](O)[C@]1(C)O	8.45
> 6.15	39	5.5	CC[C@H]1OC(=O)[C@H](C)[C@@H](O[C@H]2C[C@@](C)(OC)C[C@H](C)O2)[C@H](C)[C@@H](O[C@@H]2O[C@H](C)C[C@H](N(C)CC)[C@H]2O)[C@@]2(C)CC(C)=C(O2)[C@H](C)[C@@H](O)[C@H]1C [ALEMCINAL]	>12
3.89			CC[C@H]1OC(=O)[C@H](C)[C@@H](O[C@H]2C[C@@](C)(OC)C[C@H](C)O2)[C@H](C)[C@@H](O[C@@H]2O[C@H](C)C[C@H](NC)[C@H]2O)[C@@]2(C)CC(C)=C(O2)[C@H](C)[C@@H](O)[C@]1(C)O	9.74
5.3	2.7	2.6	CC[C@H]1OC(=O)[C@H](C)[C@@H](O[C@H]2C[C@@](C)(OC)C[C@H](C)O2)[C@H](C)[C@@H](O[C@@H]2O[C@H](C)C[C@H](N(C)CC)[C@H]2O)[C@@]2(C)CC(C)=C(O2)[C@H](C)[C@@H](O)[C@]1(C)O	11.15
